Test [1] can be described thus: Inhibition of Carnobacterium divergens BM4489 penicillinase Cad-1. Put shortly: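 CAD-1 carried a C-terminal His6 tag and was expressed in E. coli BL21-CodonPlus(DE3)-RIPL from pAT514. It was purified by Ni affinity and Superdex 75 gel filtration. Enzyme was preincubated with varied inhibitor for 30 min at 25°C in 100 mM sodium phosphate pH 7.0, then 100 µM nitrocefin was added. Initial hydrolysis rates were followed spectrophotometrically. IC50 is the inhibitor concentration halving the rate.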

The subject of test [2] is Carnobacterium divergens. Put plainly: Activity of Carnobacterium divergens BM4489 penicillinase Cad-1 at 1 uM enzyme concentration assessed as initial rate of hydrolysis by spectrophotometer.
In test [3] the test system is Carnobacterium divergens. In words: Antimicrobial activity against Carnobacterium divergens BM4489 expressing beta-lactamase CAD1 at 0.5 McFarland inoculum size by E-test. It counts as functional.
Test [4] has as its system Carnobacterium divergens. Put plainly: Antimicrobial activity against Carnobacterium divergens BM4490 expressing beta-lactamase CAD1 at 3 McFarland inoculum size by E-test. It counts as functional, organism-based. To be noted: 3 M.
Test [5] relates to Carnobacterium divergens. In words: Antimicrobial activity against Carnobacterium divergens BM4489 expressing beta-lactamase CAD1 at 3 McFarland inoculum size by E-test. It counts as functional.
Test [6] relates to Carnobacterium divergens. In words: Antimicrobial activity against Carnobacterium divergens CIP101029 at 3 McFarland inoculum size by E-test. It counts as functional.
Test [7] deals with Carnobacterium divergens. In words: Antimicrobial activity against Carnobacterium divergens CIP101029 at 0.5 McFarland inoculum size by E-test. The class given is functional.
The test system of test [8] is Carnobacterium divergens. Put plainly: Antimicrobial activity against Carnobacterium divergens BM4490 expressing beta-lactamase CAD1 at 0.5 McFarland inoculum size by E-test. It counts as functional, organism-based.
Test [9] relates to Escherichia coli. In words: Antimicrobial activity against Escherichia coli BL21 (DE3) by E-test. The class given is functional. Summed up:
(§1)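 MICs read by E-test strips on Mueller-Hinton agar.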

Test [10] deals with Escherichia coli. Put plainly: Antimicrobial activity against Escherichia coli BL21 (DE3) harboring pAT514 by E-test. The class given is functional. Put shortly:
as §1

In test [11] the test system is Carnobacterium divergens. In words: Ratio of Kcat to Km of Carnobacterium divergens BM4489 penicillinase Cad-1.
Test [12] deals with Carnobacterium divergens. In words: Activity of Carnobacterium divergens BM4489 penicillinase Cad-1 assessed as initial rate of hydrolysis by spectrophotometer.
Test [13] relates to Carnobacterium divergens. Put plainly: Ratio of Kcat to Km of Carnobacterium divergens BM4489 penicillinase Cad-1 relative to benzyl-penicillin.
Test [14] in a line: Ratio of IC50 for beta-lactamase TEM-1 over IC50 for Carnobacterium divergens BM4489 penicillinase Cad-1.

Values after ≈ are worked out from the molar mass of the structure shown. Active and inactive are the calls of the source.

Compound `CC1(C)[C@H](C(=O)O)N2C(=O)C[C@H]2S1(=O)=O` [SULBACTAM] had a 50% inhibitory concentration (IC50) in [1] of 43.5 µM.
In the case of `CO[C@@]1(NC(=O)Cc2cccs2)C(=O)N2C(C(=O)O)=C(COC(N)=O)CS[C@@H]21`, in the test with Carnobacterium divergens [2], the result was inactive.
For `C[C@@H](O)[C@H]1C(=O)N2C(C(=O)O)=C(SCCNC=N)C[C@H]12` [IMIPENEM ANHYDROUS], the minimum inhibitory concentration (MIC) with Carnobacterium divergens [3] amounted to 0.19 µg/mL (≈ 0.635 µM); in the test on Carnobacterium divergens [5] it was 0.19 µg/mL (≈ 0.635 µM); against Carnobacterium divergens [6], 0.19 µg/mL (≈ 0.635 µM); with Carnobacterium divergens [7], 0.19 µg/mL (≈ 0.635 µM); in the test on Escherichia coli [9] it was 0.25 µg/mL (≈ 0.835 µM); against Escherichia coli [10], 0.19 µg/mL (≈ 0.635 µM). The minimal inhibitory concentration (MIC) result in the test with Carnobacterium divergens [4] and with Carnobacterium divergens [8] was “Active” throughout.
As to `CCN1CCN(C(=O)N[C@@H](C(=O)N[C@@H]2C(=O)N3[C@@H]2SC(C)(C)[C@@H]3C(=O)O)c2ccccc2)C(=O)C1=O` [PIPERACILLIN], the minimum inhibitory concentration (MIC) in the test on Carnobacterium divergens [3] is 64 µg/mL (≈ 124 µM); in the test with Carnobacterium divergens [5], 128 µg/mL (≈ 247 µM); in the test with Carnobacterium divergens [6], 32 µg/mL (≈ 61.8 µM); against Carnobacterium divergens [7] it was 12 µg/mL (≈ 23.2 µM); in the test with Escherichia coli [9], 0.38 µg/mL (≈ 0.734 µM); in the test with Escherichia coli [10] it was greater than 256 µg/mL. In addition, the kcat/Km in the test on Carnobacterium divergens [11] worked out at 914000 M⁻¹ s⁻¹; with Carnobacterium divergens [13], 14. Further, the MIC entry in the test with Carnobacterium divergens [4] and with Carnobacterium divergens [8] was “Active” each time. The Michaelis constant (Km) in the test with Carnobacterium divergens [12] turned out to be 70 µM. In addition, in the test with Carnobacterium divergens [12], the turnover number (kcat) came out at 64 s⁻¹.
`CC1(C)S[C@@H]2[C@H](NC(=O)C(C(=O)O)c3ccccc3)C(=O)N2[C@H]1C(=O)O` (some centres undefined): the kcat/Km in the test on Carnobacterium divergens [11] was 24000 M⁻¹ s⁻¹. Further, in the test on Carnobacterium divergens [12], the Km is 245 µM and the turnover number (kcat) stood at 6 s⁻¹. Also, the kcat/Km in the test on Carnobacterium divergens [13] was 0.4.
On to `C[C@]1(Cn2ccnn2)[C@H](C(=O)O)N2C(=O)C[C@H]2S1(=O)=O` [TAZOBACTAM], for which the IC50 in [1] was determined as 0.27 µM.
As to `CC1(C)S[C@@H]2[C@H](NC(=O)[C@H](N)c3ccc(O)cc3)C(=O)N2[C@H]1C(=O)O` [AMOXICILLIN], the minimum inhibitory concentration (MIC) with Carnobacterium divergens [3] was 4 µg/mL (≈ 10.9 µM); against Carnobacterium divergens [5], 16 µg/mL (≈ 43.8 µM); with Carnobacterium divergens [6], 2 µg/mL (≈ 5.47 µM); against Carnobacterium divergens [7], 0.75 µg/mL (≈ 2.05 µM); with Escherichia coli [9], 1.5 µg/mL (≈ 4.1 µM); in the test on Escherichia coli [10], greater than 256 µg/mL. Moreover, the MIC result in the test on Carnobacterium divergens [4] and in the test with Carnobacterium divergens [8] was “Active” in each case.
In the case of `CC1(C)S[C@@H]2[C@H](NC(=O)[C@H](N)c3ccccc3)C(=O)N2[C@H]1C(=O)O` [AMPICILLIN], the MIC was 3 µg/mL (≈ 8.59 µM) against Carnobacterium divergens [3]; 24 µg/mL (≈ 68.7 µM) in the test on Carnobacterium divergens [5]; 2 µg/mL (≈ 5.72 µM) against Carnobacterium divergens [6]; 1.5 µg/mL (≈ 4.29 µM) against Carnobacterium divergens [7]; 0.75 µg/mL (≈ 2.15 µM) with Escherichia coli [9]; greater than 256 µg/mL in the test with Escherichia coli [10]. For the same compound, the kcat/Km amounted to 3.19e+06 M⁻¹ s⁻¹ in the test with Carnobacterium divergens [11] and 48 with Carnobacterium divergens [13]. Besides, the minimal inhibitory concentration (MIC) entry in the test with Carnobacterium divergens [4] and in the test with Carnobacterium divergens [8] was “Active” throughout. For the same compound, in the test on Carnobacterium divergens [12], the Michaelis constant (Km) was found to be 48 µM. The kcat with Carnobacterium divergens [12] is 153 s⁻¹.
As to `CO/N=C(\C(=O)N[C@@H]1C(=O)N2C(C(=O)O)=C(COC(C)=O)CS[C@H]12)c1csc(N)n1` [CEFOTAXIME], the minimum inhibitory concentration (MIC) is greater than 256 µg/mL against Carnobacterium divergens [3]; greater than 256 µg/mL against Carnobacterium divergens [5]; greater than 256 µg/mL against Carnobacterium divergens [6]; greater than 256 µg/mL in the test on Carnobacterium divergens [7]; less than 0.016 µg/mL in the test with Escherichia coli [9]. For the same compound, the MIC entry in the test with Carnobacterium divergens [4] and in the test with Carnobacterium divergens [8] was “Active” each time. Moreover, the result in the test on Carnobacterium divergens [2] was inactive.
As for `O=C(Cc1cccs1)N[C@@H]1C(=O)N2C(C(=O)[O-])=C(C[n+]3ccccc3)CS[C@H]12`, the kcat/Km with Carnobacterium divergens [11] was found to be 22000 M⁻¹ s⁻¹. Moreover, in the test with Carnobacterium divergens [12], the Michaelis constant (Km) is 26 µM and the turnover number (kcat) was 0.56 s⁻¹. Moreover, in the test on Carnobacterium divergens [13], the kcat/Km came to 0.3.
As to `CC1(C)S[C@@H]2[C@H](NC(=O)[C@H](C(=O)O)c3ccsc3)C(=O)N2[C@H]1C(=O)O` [TICARCILLIN], the minimal inhibitory concentration (MIC) with Carnobacterium divergens [3] is 32 µg/mL (≈ 83.2 µM); against Carnobacterium divergens [5], 128 µg/mL (≈ 333 µM); against Carnobacterium divergens [6] it was 24 µg/mL (≈ 62.4 µM); against Carnobacterium divergens [7], 24 µg/mL (≈ 62.4 µM); with Escherichia coli [9], 0.75 µg/mL (≈ 1.95 µM); in the test with Escherichia coli [10], greater than 256 µg/mL. Besides, the values for the kcat/Km in the test on Carnobacterium divergens [11] and in the test on Carnobacterium divergens [13] were 330000 M⁻¹ s⁻¹ and 5, respectively. Besides, the MIC result with Carnobacterium divergens [4] and with Carnobacterium divergens [8] was “Active” in each case. Further, the Km in the test with Carnobacterium divergens [12] came out at 106 µM. Besides, the turnover number (kcat) in the test with Carnobacterium divergens [12] stood at 35 s⁻¹.
`CO/N=C(\C(=O)N[C@@H]1C(=O)N2C(C(=O)[O-])=C(C[N+]3(C)CCCC3)CS[C@H]12)c1csc(N)n1`: the outcome with Carnobacterium divergens [2] was inactive.
Turning to `Cc1onc(-c2ccccc2)c1C(=O)N[C@@H]1C(=O)N2[C@@H]1SC(C)(C)[C@@H]2C(=O)O` [OXACILLIN], the MIC was determined as 24 µg/mL (≈ 59.8 µM) in the test with Carnobacterium divergens [3], 24 µg/mL (≈ 59.8 µM) against Carnobacterium divergens [5], 24 µg/mL (≈ 59.8 µM) against Carnobacterium divergens [6] and 16 µg/mL (≈ 39.9 µM) with Carnobacterium divergens [7]. Also, the kcat/Km with Carnobacterium divergens [11] stood at 2.95e+06 M⁻¹ s⁻¹; in the test on Carnobacterium divergens [13] it was 45. The MIC result in the test with Carnobacterium divergens [4] and with Carnobacterium divergens [8] was “Active” in each case. For the same compound, in the test on Carnobacterium divergens [12], the Km worked out at 21 µM. Moreover, the kcat in the test on Carnobacterium divergens [12] is 62 s⁻¹.
Consider `CO/N=C(\C(=O)N[C@@H]1C(=O)N2C(C(=O)O)=C(COC(N)=O)CS[C@H]12)c1ccco1`, for which, in the test on Carnobacterium divergens [2], the outcome was inactive.
As for `C[C@H]1[C@H](NC(=O)/C(=N\OC(C)(C)C(=O)O)c2csc(N)n2)C(=O)N1S(=O)(=O)O` [AZTREONAM], the MIC against Carnobacterium divergens [3] was greater than 256 µg/mL; in the test on Carnobacterium divergens [5] it was greater than 256 µg/mL; against Carnobacterium divergens [6], greater than 256 µg/mL; in the test with Carnobacterium divergens [7], greater than 256 µg/mL; against Escherichia coli [9], less than 0.016 µg/mL; against Escherichia coli [10], less than 0.016 µg/mL. The minimum inhibitory concentration (MIC) result in the test with Carnobacterium divergens [4] and in the test on Carnobacterium divergens [8] was “Active” each time. The result in the test on Carnobacterium divergens [2] was Active.
As for `O=C(O)[C@H]1/C(=C/CO)O[C@@H]2CC(=O)N21` [CLAVULANIC ACID], the Ratio IC50 in test [14] stood at 60. The IC50 in test [1] is 4.7 µM.
On to `CC(C)(O/N=C(\C(=O)N[C@@H]1C(=O)N2C(C(=O)[O-])=C(C[n+]3ccccc3)CS[C@H]12)c1csc(N)n1)C(=O)O` [CEFTAZIDIME], for which the MIC was greater than 256 µg/mL with Carnobacterium divergens [3]; greater than 256 µg/mL with Carnobacterium divergens [5]; greater than 256 µg/mL in the test with Carnobacterium divergens [6]; greater than 256 µg/mL with Carnobacterium divergens [7]; 0.064 µg/mL (≈ 0.117 µM) with Escherichia coli [9]; 0.047 µg/mL (≈ 0.086 µM) in the test with Escherichia coli [10]. Moreover, the MIC entry in the test on Carnobacterium divergens [4] and with Carnobacterium divergens [8] was “Active” throughout. In addition, in the test on Carnobacterium divergens [2], the outcome was inactive.
For `CC1(C)S[C@@H]2[C@H](NC(=O)Cc3ccccc3)C(=O)N2[C@H]1C(=O)O` [PENICILLIN G], the minimum inhibitory concentration (MIC) against Carnobacterium divergens [3] is 12 µg/mL (≈ 35.9 µM); against Carnobacterium divergens [5], 96 µg/mL (≈ 287 µM); in the test with Carnobacterium divergens [6] it was 6 µg/mL (≈ 17.9 µM); against Carnobacterium divergens [7] it was 3 µg/mL (≈ 8.97 µM); with Escherichia coli [9], 4 µg/mL (≈ 12 µM); against Escherichia coli [10], greater than 256 µg/mL. The kcat/Km with Carnobacterium divergens [11] worked out at 6.6e+06 M⁻¹ s⁻¹. Also, the MIC result in the test on Carnobacterium divergens [4] and in the test on Carnobacterium divergens [8] was “Active” each time. The Km with Carnobacterium divergens [12] was found to be 27 µM. Further, in the test on Carnobacterium divergens [12], the turnover number (kcat) was found to be 178 s⁻¹.

Usually IC50 stands for the concentration that inhibits the measured activity by half. The low end stands for greater potency, the high end for weaker potency. What is called MIC is the smallest concentration in the dilution series that meets the test's criterion for growth inhibition. Broadly, the Km is the substrate concentration at which the rate is half of its maximum. The kcat is the maximal rate divided by the concentration of active sites.

The values above are taken from ChEMBL document CHEMBL1151476, “Genetic and biochemical characterization of CAD-1, a chromosomally encoded new class A penicillinase from Carnobacterium divergens” (Antimicrob Agents Chemother, 2008).
